M1 ag parental: M1 agonist counterscreen hit in parental CHO-K1 cells. Fluo-8 calcium fluorescence; scaled to maximal ATP response, vehicle zero. activation, % at 3 µM. 0.48% of 360,000 active. AID 602248; in the data active means activation above about 15%;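 further: untransfected CHO-K1 host cells lacking M1 receptor as counterscreen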
CHO-K1 Ca antag: counter-screen for M1 antagonists: effect in parental CHO-K1 cells. 0.6% of 360,000 active. ATP-induced calcium, Fluo-8 fluorescence. inhibition, % at 3 µM;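 active means inhibition above a per-plate cutoff, the plate's mean sample inhibition plus 3 SD, cut at about 24% in these data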;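 further: 0% = DMSO plus EC80 ATP and 100% = DMSO alone without ATP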
CHO parental Ca: counter-screen: ATP calcium response change in parental CHO cells | inhibition, % at 5.6 µM | 0.63% of 330,000 active | parental CHO-K1, ATP-induced calcium, Fluo-8 fluorescence;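 active means inhibition above that plate's mean sample inhibition plus 3 SD, cut at about 26% in these data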;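 further: 0% = ATP-challenged DMSO wells and 100% = DMSO wells without ATP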
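Material – parental CHO cells · Reagent – ATP stimulus · Compound – single nominal dose of 5.6 µM per compound · Detection – Fluo-8 fluorescence · Read-out basis – percent inhibition of calcium signal · Controls – ATP-challenged DMSO wells low, unchallenged DMSO wells high · Repeats – no replicates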
OX1R antag-1: human HCRTR1 antagonism; inhibition, % at 5 µM; CHO/OX1R cells, Fluo-8 calcium fluorescence, orexin A; O43613; 0.43% of 330,000 active;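 active means inhibition above its plate's threshold, mean inhibition of all tested compounds on the plate plus 3 SD, cut at about 37% in these data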;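 further: 0% = orexin A challenge wells and 100% = SB-334867-A antagonist wells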
Target sequence (O43613 whole entry, looked up): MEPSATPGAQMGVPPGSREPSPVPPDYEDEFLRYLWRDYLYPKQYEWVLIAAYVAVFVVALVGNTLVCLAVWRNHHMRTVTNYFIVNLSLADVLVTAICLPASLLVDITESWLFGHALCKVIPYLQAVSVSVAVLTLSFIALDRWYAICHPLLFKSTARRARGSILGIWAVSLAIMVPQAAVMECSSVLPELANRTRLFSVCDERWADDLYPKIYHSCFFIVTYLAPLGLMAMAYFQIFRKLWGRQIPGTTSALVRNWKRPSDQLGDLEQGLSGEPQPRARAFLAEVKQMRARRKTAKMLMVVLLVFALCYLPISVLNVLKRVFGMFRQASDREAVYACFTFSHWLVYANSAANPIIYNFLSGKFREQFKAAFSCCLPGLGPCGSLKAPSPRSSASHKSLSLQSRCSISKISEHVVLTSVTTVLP
OX1R antag-2: OX1R (human) antagonism | 1.8% of 330,000 active | inhibition, % at 6.6 µM | OX1R-expressing cells, FRET antagonist read-out; in the data active means inhibition mostly above about 38%, no sharp cut-off; inactive means mostly below about 40%;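 further: 0% = agonist challenge alone and 100% = reference antagonist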
CHO-K1 Ca PAM: counter-screen for M1 PAMs: effect in parental CHO-K1 cells; ATP EC20, Fluo-8 calcium fluorescence; 0% at ATP EC20, 100% at ATP max; activation, % at 3 µM; 0.02% of 360,000 active;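 active means activation above the run cutoff, the mean activation of all test compounds plus 3 SD, cut at about 40% in these data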;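 further: peak over basal fluorescence ratio in a 140 s read after ATP addition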
* hit, by the source's call; x = not tested or not shown. Compounds with a hit are over-represented: about 2.9% of the library has one in this group of screens.

SMILES | M1 ag parental | CHO-K1 Ca antag | CHO parental Ca | OX1R antag-1 | OX1R antag-2 | CHO-K1 Ca PAM
COc1ccc(OC)c(NC(=O)c2ccc(Cl)cc2)c1 | 0 | 7 | -1 | -31 | 7 | -7
O=c1cc(-c2c(O)c3ccccc3n(Cc3ccccc3)c2=O)[nH][nH]1 | 17* | 9 | -14 | -22 | 21 | 10
CC/C(=N\NC(=O)c1nnn(-c2nonc2N)c1CN(C)c1ccccc1)c1ccccc1 | 1 | -21 | -19 | 10 | 18 | 8
COc1ccccc1-c1cc(C(F)(F)F)c(C#N)c(=O)[nH]1 | 0 | 3 | -2 | -11 | 10 | 12
O=[N+]([O-])c1ccc(-n2cc(-c3ccccc3)nn2)cc1 | 1 | -14 | -5 | -1 | 19 | 10
CCOC(=O)C1=CN(Cc2ccco2)S(=O)(=O)NC1c1ccc(Br)cc1F (stereo not drawn) | 1 | -11 | -10 | 1 | 11 | 13
O=C(CSc1nnc(-c2cccc(Br)c2)o1)NCC1CCCO1 (stereo not drawn) | 0 | 26* | x | x | x | -12
COC(=O)c1ccc(CNC(=O)c2ccc(S(=O)(=O)N(C)c3ccccc3OC)cc2)cc1 | 5 | 6 | 4 | 20 | 11 | -11
Cc1ccc(S(=O)(=O)N(C)C[C@@H]2OCc3cnnn3CCCC(=O)N([C@@H](C)CO)C[C@@H]2C)cc1 | 0 | -5 | x | x | x | -4
CCN(CC)C(=O)c1nc[nH]c1C(=O)N1CCN(c2ccccc2)CC1 | 0 | -13 | -10 | -4 | 0 | 26
CCOc1ccc(N(CC(=O)NC(C)C)C(=O)CCC(=O)Nc2ccccn2)cc1 | 1 | -2 | -9 | 6 | 11 | 1
COc1ccc2[nH]c3c(c2c1)CCN1C(=O)C(CC(=O)NCc2ccco2)C[C@H](C(=O)N2CCOCC2)[C@@]31C (stereo partly drawn) | 0 | -4 | -9 | 3 | 2 | 10
CSc1n[nH]c(=O)n1C1CCCCC1 | 18* | 1 | -22 | -13 | 10 | 1
CC(=O)N1c2ccc(S(=O)(=O)N3CCC(C(=O)N4CCN(c5cc(Cl)ccc5C)CC4)CC3)cc2CC1C (stereo not drawn) | 12 | 26* | 43* | 38 | 10 | -18
COc1ccc(CN(C(=O)CSc2nnc(-c3c[nH]c4ccccc34)o2)c2ccc(F)cc2)cc1OC | 5 | 12 | 35* | 34 | 81* | 14
COc1cc(C2N(C)C(=O)c3ccccc3N2C)ccc1O (stereo not drawn) | 17* | 0 | -8 | -21 | 8 | 6
O=C(CCN1CCCCC1)N1CCc2c([nH]c3ccccc23)C1c1cccnc1 (stereo not drawn) | 0 | 5 | x | x | x | -3
CCNc1ccc2noc3c2c1C(=O)c1ccccc1-3 | 51* | 27* | 42* | 103* | 123* | -2
S=c1[nH]c2cc(Br)cnc2[nH]1 | 1 | 26* | -1 | 26 | 32 | -12
c1ccc(Nc2ccccc2Nc2ccccn2)nc1 | 1 | -13 | 49* | 50* | 56* | -3
CCCCn1c(=NC(=O)c2ccco2)c(C(=O)OCC)cc2c(=O)n3cccc(C)c3nc21 | 1 | 5 | -5 | -30 | 30 | -14
COC(=O)C1CCN(C(=O)Nc2ccccc2)CC1 | 1 | -11 | 1 | 1 | 5 | 18
O=C(Nc1ccccc1C(=O)N1CCCCCC1)c1cccc([N+](=O)[O-])c1 | 0 | 8 | -30 | -8 | 53* | -20
O=C(Cn1ccc2cc(S(=O)(=O)N3CCCC3)ccc21)NCCc1ccccc1 | 1 | 3 | -4 | 21 | 55* | -2
CCCn1c(SCC(=O)N2CCN(C(=O)c3ccco3)CC2)nc2ccccc2c1=O | 0 | -10 | -19 | -33 | 25 | 16
SMILES | M1 ag parental | CHO-K1 Ca antag | CHO parental Ca | OX1R antag-1 | OX1R antag-2 | CHO-K1 Ca PAM
Cc1cccc(C)c1-n1nnnc1C1(C)CCC(=O)N1Cc1cccnc1 (stereo not drawn) | 1 | -10 | x | x | x | 4
Cc1cc2cc(OCc3ccccc3)ccc2n1C | 1 | -3 | 5 | -19 | 16 | 19
Cn1c(=O)c(NC2CCCCC2)c2c3c(cccc31)C(=O)c1ccccc1-2 | 16* | 11 | x | x | x | 3
O=C(c1ccc(F)cc1)C1CCN(Cc2ccc(F)cc2)CC1 | 1 | -2 | -19 | -30 | 2 | 19
CC(=O)N1CCN(c2ccc([N+](=O)[O-])c(NCc3cccnc3)c2)CC1 | 0 | -9 | -12 | -12 | 42* | 5
CN(C)S(=O)(=O)N1CCN(CC(O)COc2ccc3cc(Br)ccc3c2)CC1 (stereo not drawn) | 7 | 7 | 40* | 11 | 8 | 4
COc1ccc(C2(C)NC(=O)N(CC(=O)c3cc(C)n(C4CC4)c3C)C2=O)cc1OC (stereo not drawn) | 4 | -8 | -16 | -15 | 1 | 7
COc1ccc(CCN(C)C(=O)c2cc(-c3ccccc3)nc3ccc(C)cc23)cc1OC | 3 | 1 | -22 | -11 | 70* | -22
CCOc1cccc(CN2CCC(N3CCC(C(=O)NCC4CCCO4)CC3)CC2)c1 (stereo not drawn) | 1 | -14 | -1 | -14 | 2 | 6
CCOC(=O)c1ccccc1OC(=O)CS(=O)c1ccccc1[N+](=O)[O-] (stereo not drawn) | 2 | -3 | -7 | -22 | 68 | 10
COc1ccc(C(C(=O)NC(C)(C)C)N(Cc2ccco2)C(=O)CCC(=O)Nc2ccccn2)cc1 (stereo not drawn) | 1 | -4 | -9 | -9 | -8 | 0
O=C(Nc1ccc2cccnc2c1)c1ccc(Br)cc1 | 0 | -25 | -13 | 2 | 30* | 18
COc1cccc(OCC(=O)N(Cc2nc(-c3ccc(Cl)cc3)no2)C(C)C)c1 | 0 | -4 | -16 | -10 | 47* | 10
CC(C)NC(=O)NC(=O)CSc1nnc(COc2ccccc2F)n1C(C)C1CC2CCC1C2 (stereo not drawn) | 0 | -42 | 70* | 5 | 0 | 2
CCCCCN(C(=O)COC(=O)c1ccc(C)cc1)c1c(N)n(CCCC)c(=O)[nH]c1=O | 0 | 8 | -17 | -21 | 1 | -3
COc1ccc(OC)c(NC(=O)C2CCCN(S(=O)(=O)c3cccc4cccnc34)C2)c1 (stereo not drawn) | 5 | 11 | -21 | -7 | 74* | -7
Cc1cc(C)c(S(=O)(=O)Cc2ccccc2)c(=O)[nH]1 | 0 | 25* | -13 | -14 | 6 | -16
CC(=O)Oc1ccc(-c2cc3c(OC(C)=O)cc(OC(C)=O)cc3oc2=O)cc1 | 1 | -9 | -7 | -3 | 14 | 23
Cc1cc(C(=O)COc2ccc(Cl)cc2Br)c(C)n1C | 0 | -7 | 26* | -7 | 4 | -10
CC(C)Oc1ccc(Br)cc1C(=O)N/N=C/c1c[nH]c2ccccc12 | 0 | 0 | 1 | -4 | 40* | -7
N#Cc1c(=O)c2nc(NCc3ccccc3)ncc2n2ccccc12 | 0 | -7 | -3 | 13 | 62* | -4
O=[N+]([O-])c1ccc(Oc2cnc3ccccc3n2)cc1 | 0 | -1 | -6 | -25 | 19 | 14
COc1ccc(N2CCN(C(=O)COC(=O)c3cc(S(=O)(=O)N(C)C)ccc3N3CCCC3)CC2)cc1 | 0 | -17 | -32 | -24 | 8 | 16
CCN1CCN(c2ccc(S(=O)(=O)N3CCCCC3)cc2NC(=O)Cc2ccc(Cl)c(Cl)c2)CC1 | 18* | 29* | 74* | 45 | 19 | 0

Screening results from PubChem BioAssay.
